Measurements published in PMC5116011 (The Journal of antibiotics, 2016).
≈ marks a conversion by molar mass, not a printed value. Read-outs that look alike come from different tables or passages of the source.

Key:
B. anthracis sterne = assay: microbe, parasite or virus in culture; type: cell-based; conditions: Bacillus anthracis, read-out: MIC BA
P. vulgaris ATCC 33420 = assay: MIC, microbroth dilution in Mueller-Hinton broth; type: cell-based; conditions: Proteus vulgaris, ATCC33420, read-out: MIC PV
[1] = system: S. aureus -ATCC29213 (MSSA); assay: MIC, microbroth dilution in Mueller-Hinton broth; type: cell-based; conditions: Staphylococcus aureus, read-out: MIC MSSA
How it was run: (§1)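 CLSI broth microdilution in cation-adjusted Mueller-Hinton broth. Inocula were grown from MH agar colonies in MH broth, with a final inoculum of 10^5 CFU/ml. Test compound final range was 200–0.2 µg/ml, incubated 37°C for 18–20 h. MIC was the lowest concentration preventing visible growth. Runs were at least duplicate, and the mean MIC was reported.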

[2] = system: E. coli BW25113 ΔtolC derivative JW5503-1; assay: MIC, microbroth dilution in Mueller-Hinton broth; type: cell-based, Escherichia coli; conditions: for MIC: Escherichia coli
S. aureus NRS 70 (MRSA) = assay: MIC, microbroth dilution in Mueller-Hinton broth; type: cell-based; conditions: Staphylococcus aureus, MRSA|NRS70, read-out: MIC MRSA
How it was run: as §1

[3] = Relative binding affinity; type: physicochemical
How it was run: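 Chelator:Fe(III) stoichiometry was found by the continuous variation method. The apparent iron constant came from the drop in 460 nm absorbance of the preformed test compound–Fe(III) complex as EDTA concentration was raised. pM was calculated as –log free [Fe3+].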

E. coli BW25113 = assay: MIC, microbroth dilution in Mueller-Hinton broth; type: cell-based, Escherichia coli
S. pyogenes ATCC700294 = assay: MIC, microbroth dilution in Mueller-Hinton broth; type: cell-based; conditions: Streptococcus pyogenes, ATCC700294, read-out: MIC SPy
How it was run: as §1

B. subtilis ATCC23857 = assay: MIC, microbroth dilution in Mueller-Hinton broth; type: cell-based; conditions: Bacillus subtilis, ATCC23857, read-out: MIC BS
How it was run: as §1

E. faecalis ATCC33186 = assay: MIC, microbroth dilution in Mueller-Hinton broth; type: cell-based; conditions: Enterococcus faecalis, ATCC33186, read-out: MIC EF
How it was run: as §1

S. pneumoniae R6 = assay: MIC, microbroth dilution in Mueller-Hinton broth; type: cell-based; conditions: Streptococcus pneumoniae, R6, read-out: MIC SP
How it was run: as §1

P. mirabilis ATCC 25933 = assay: MIC, microbroth dilution in Mueller-Hinton broth; type: cell-based; conditions: Proteus mirabilis, ATCC25933, read-out: MIC PM
[4] = system: E. coli ATCC 35218 (Low-level TEM-1); assay: MIC with and without clavulanic acid; type: cell-based; conditions: with clavulanic acid (6 µg/ml)
How it was run: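 Mueller-Hinton broth microdilution per CLSI, run in parallel without and with the β-lactamase inhibitor clavulanic acid (6 µg/ml). MH-broth-grown inoculum was at 10^5 CFU/ml final, with test compound at 200–0.2 µg/ml final. Incubation was 37°C, 18–20 h, and the visible-growth endpoint was read. At least duplicate determinations; the mean MIC was reported.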

[5] = system: E. coli BW25113 ΔampC derivative JW4111-2; type: cell-based, Escherichia coli
P. aeruginosa PA01 = assay: MIC, microbroth dilution in Mueller-Hinton broth; type: cell-based, Pseudomonas aeruginosa; conditions: for MIC: Pseudomonas aeruginosa

CC1(C)SC2C(NC(=O)C(NC(=O)C3=C(O)C(Cc4ccsc4)NC3=O)c3ccccc3)C(=O)N2C1C(=O)O (stereo not shown) [Compound 2916]
MIC (B. anthracis sterne): 1.56 µg/mL (≈ 2.73 µM) | MIC (P. vulgaris ATCC 33420): 6.25 µg/mL (≈ 11 µM) | MIC [1]: < 0.2 µg/mL | MIC ([2]; BW25113, read-out: MIC ECΔtolC): 1.56 µg/mL (≈ 2.73 µM) | MIC ([2]; BW25113, read-out: MIC ECΔtolC MH): 1.56 µg/mL (≈ 2.73 µM) | MIC ([2]; BW25113, read-out: MIC ECΔtolC MH+BP): 1.56 µg/mL (≈ 2.73 µM) | MIC ECΔtolC MH+BP/CCCP ([2]; {}): 0.78 µg/mL (≈ 1.37 µM) | MIC ECΔtolC MH+CCCP ([2]; {}): 0.78 µg/mL (≈ 1.37 µM) | MIC (S. aureus NRS 70 (MRSA)): 50 µg/mL (≈ 87.6 µM) | pM (–log [Fe^3+]) ([3]; 10^−5 M total iron chelator and 10^−6 M total Fe^3+ at pH 7.4): 20.3 | apparent binding constant (Kd, app) for iron (III) ([3]; EDTA competition, MeOH:Tris buffer, pH 7.4 (98:2), 3:1 complex): 0.55 × 10^−29 M^3 | MIC EC MH+BP/CCCP (E. coli BW25113; E. coli BW25113, MH broth with 30 µg/ml 2,2′-bipyridyl and 50 µg/ml CCCP): 12.5 µg/mL (≈ 21.9 µM) | MIC EC + (E. coli BW25113; E. coli BW25113, with clavulanic acid (6µg/ml)): 12.5 µg/mL | MIC (E. coli BW25113; Escherichia coli, BW25113, read-out: MIC EC, E. coli BW25113, Mueller-Hinton broth (Table 2)): 50 µg/mL (≈ 87.6 µM) | MIC (S. pyogenes ATCC700294): 0.39 µg/mL (≈ 0.683 µM) | MIC (B. subtilis ATCC23857): 1.56 µg/mL (≈ 2.73 µM) | MIC (E. faecalis ATCC33186): 25 µg/mL (≈ 43.8 µM) | MIC (S. pneumoniae R6): < 0.2 µg/mL | MIC (P. mirabilis ATCC 25933): 6.25 µg/mL (≈ 11 µM) | MIC ATCC 35218 (Low-level TEM-1) + CLV [4]: 25 µg/mL | MIC ([5]; Escherichia coli, BW25113, read-out: MIC ECΔampC −): 6.25 µg/mL (≈ 11 µM) | MIC ECΔampC + ([5]; {}): 3.13 µg/mL | MIC PA MH+BP/CCCP (P. aeruginosa PA01; P. aeruginosa PA01, MH broth with 30 µg/ml 2,2′-bipyridyl and 50 µg/ml CCCP): 6.25 µg/mL (≈ 11 µM) | MIC PA + (P. aeruginosa PA01; P. aeruginosa PA01, with clavulanic acid (6µg/ml)): 6.25 µg/mL | MIC (P. aeruginosa PA01; PA01, read-out: MIC PA): 25 µg/mL (≈ 43.8 µM) | MIC (P. aeruginosa PA01; PA01, read-out: MIC PA MH): 25 µg/mL (≈ 43.8 µM) | MIC (P. aeruginosa PA01; PA01, read-out: MIC PA MH+BP): 25 µg/mL (≈ 43.8 µM) | MIC (P. aeruginosa PA01; PA01, read-out: MIC PA MH+CCCP): 12.5 µg/mL (≈ 21.9 µM)
